Reference: ChEMBL document CHEMBL1151737, “Development and preclinical studies of broad-spectrum anti-HIV agent (3'R,4'R)-3-cyanomethyl-4-methyl-3',4'-di-O-(S)-camphanoyl-(+)-cis-khellactone (3-cyanomethyl-4-methyl-DCK)” (J Med Chem, 2008)

Assays:
[1] = Therapeutic index, ratio of IC50 for human H9 cells to EC50 for HIV1 3B; type: cell-based; conditions: read-out: Ratio IC50/EC50
[2] = tested on: Human immunodeficiency virus 1; experiment: Antiviral activity against HIV1 3B infected in human H9 lymphocytes; type: functional, organism-based; conditions: Human immunodeficiency virus 1, 3B
[3] = tested on: H9; experiment: Cytotoxicity against human H9 cells; type: cell-based
[4] = tested on: Human immunodeficiency virus 1; experiment: Antiviral activity against multidrug-resistant HIV1 with reverse transcriptase 41L, 67N, 210W, 215Y, 184V, 103N mutation infected in human MT2 cells assessed as inhibition of p24 antigen production after 4 days by ELISA; type: functional, organism-based; conditions: Human immunodeficiency virus 1, MT2, 96 h
Method in brief: (§1)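 MT-2 cells (1 × 10⁴) infected with HIV-1 (100 TCID50) in RPMI 1640 + 10% FBS with graded compound concentrations overnight; supernatant then replaced with compound-free medium. Day 4 post-infection supernatant lysed with 5% Triton X-100; p24 quantified by sandwich ELISA (HIVIG capture, anti-p24 mAb, TMB, A450) against recombinant p24 standard. Triplicate; EC50 from % inhibition of p24.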

[5] = tested on: Human immunodeficiency virus 1; experiment: Antiviral activity against multidrug-resistant HIV1 with reverse transcriptase 41L, 74V, 184V, 210W, 215Y, ins SS, 98G mutation infected in human MT2 cells assessed as inhibition of p24 antigen production after 4 days by ELISA; type: functional, organism-based; conditions: Human immunodeficiency virus 1, MT2, 96 h; method in brief: as §1
[6] = tested on: Human immunodeficiency virus 1; experiment: Antiviral activity against multidrug-resistant HIV1 with reverse transcriptase clone 7324-1 infected human MT2 cells assessed as inhibition of p24 antigen production after 4 days by ELISA; type: functional, organism-based; conditions: Human immunodeficiency virus 1, MT2, 96 h; method in brief: as §1
[7] = Half life in Sprague-Dawley rat at 2 mg/kg, iv; type: ADME, organism-based; parameters: dose 2 mg/kg, route intravenous; conditions: in vivo
Method in brief: (§2)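 Male Sprague-Dawley rats (180–200 g), n = 3, given 2 mg/kg i.v. or 20 mg/kg i.g. in 10% PEG400. Blood taken at 0–720 min, plasma stored at −20 °C. Plasma extracted by acetonitrile protein precipitation and analysed by LC-MS/MS against 5–5000 ng/mL standards. Non-compartmental analysis; F = dose-normalized oral AUC(0–t)/i.v. AUC(0–t). Mean ± SD.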

[8] = tested on: Human immunodeficiency virus 1; experiment: Antiviral activity against wild type HIV1 3B in human MT2 cells assessed as inhibition of p24 antigen production after 4 days by ELISA; type: functional, organism-based; conditions: Human immunodeficiency virus 1, 3B, MT2, 96 h
[9] = tested on: Rattus norvegicus; experiment: Half life in Sprague-Dawley rat at 20 mg/kg, intragastric gavage; type: ADME, organism-based; parameters: dose 20 mg/kg, route intragastric; conditions: in vivo, po; method in brief: as §2
[10] = tested on: Human immunodeficiency virus 1; experiment: Antiviral activity against HIV1 BAL BCF02 isolate of group O with R5 tropism in human PBMC cells assessed as inhibition of p24 antigen production after 4 days by ELISA; type: functional, organism-based; conditions: Human immunodeficiency virus 1, BAL, 96 h
[11] = tested on: Human immunodeficiency virus 1; experiment: Antiviral activity against HIV1 92UG001 isolate of subtype D with X4R5 tropism in human PBMC cells assessed as inhibition of p24 antigen production after 4 days by ELISA; type: functional, organism-based; conditions: Human immunodeficiency virus 1, PBMC, 96 h
[12] = tested on: Human immunodeficiency virus 1; experiment: Antiviral activity against HIV1 BAL 92US657 isolate of subtype B with R5 tropism in human PBMC cells assessed as inhibition of p24 antigen production after 7 days by ELISA; conditions: Human immunodeficiency virus 1, BAL, 168 h
[13] = Selectivity index, ratio of CC50 for human MT4 cells to EC50 for HIV1 Lai; type: toxicity, cell-based
Method in brief: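 Ratio of XTT CC50 (4-day MT-4 exposure) to p24-ELISA EC50 against HIV-1 Lai in MT-4 cells.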

[14] = Ratio of EC50 for multidrug-resistant HIV1with reverse transcriptase clone 7324-1 to EC50 for wild type HIV1 3B; type: functional
Method in brief: (§3)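 Fold change: EC50 against each multi-RT-resistant strain divided by EC50 against wild-type HIV-1 IIIB, both measured by p24 ELISA in MT-2 cells (4-day infection, triplicate).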

[15] = Clearance in Sprague-Dawley rat at 20 mg/kg, intragastric gavage; type: ADME, organism-based; parameters: dose 20 mg/kg, route intragastric; conditions: in vivo, po; method in brief: as §2
[16] = Ratio of EC50 for multidrug-resistant HIV1 with reverse transcriptase 41 L, 67N, 210W, 215Y, 184V, 103N mutation to EC50 for wild type HIV1 3B; type: functional; method in brief: as §3
[17] = tested on: MT2; experiment: Cytotoxicity against human MT2 cells after 4 days by XTT assay; type: cell-based; conditions: mt2, 96 h
Method in brief: (§4)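 Cells (5 × 10⁵/mL) incubated with graded compound at 37 °C for 4 days, then XTT (1 mg/mL) with 0.02 µM PMS added. A450 read after 4 h; CC50 by CalcuSyn. Triplicate.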

[18] = tested on: Human immunodeficiency virus 1; experiment: Antiviral activity against HIV Lai with X4 tropism infected human MT4 cells assessed as inhibition of p24 antigen production after 4 days by ELISA; type: functional, organism-based; conditions: Human immunodeficiency virus 1, M:B_Lai, MT4, 96 h
Method in brief: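 1 × 10⁴ MT-4 cells infected with HIV-1 Lai (100 TCID50) in RPMI 1640/10% FBS with graded compound overnight. Medium then replaced with compound-free medium. Supernatant lysed with Triton X-100 on day 4 and p24 measured by sandwich ELISA (A450) against recombinant p24 standard. Triplicate; EC50 by CalcuSyn.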

[19] = tested on: Human immunodeficiency virus 1; experiment: Antiviral activity against HIV1 94UG103 isolate of subtype A with X4R5 tropism in human PBMC cells assessed as inhibition of p24 antigen production after 7 days by ELISA; conditions: Human immunodeficiency virus 1, PBMC, 168 h
[20] = tested on: Human immunodeficiency virus 1; experiment: Antiviral activity against HIV1 BAL RU570 isolate of subtype G with R5 tropism in human PBMC cells assessed as inhibition of p24 antigen production after 4 days by ELISA; type: functional, organism-based; conditions: Human immunodeficiency virus 1, BAL, 96 h
[21] = Selectivity index, ratio of CC50 for human MT2 cells to EC50 for HIV1 3B; type: toxicity, cell-based; conditions: read-out: Ratio CC50/EC50
[22] = Volume of distribution in Sprague-Dawley rat at 2 mg/kg, iv; type: ADME, organism-based; parameters: dose 2 mg/kg, route intravenous; conditions: in vivo; method in brief: as §2
[23] = tested on: Human immunodeficiency virus 1; experiment: Antiviral activity against HIV1 BAL 93MW959 isolate of subtype C with R5 tropism in human PBMC cells assessed as inhibition of p24 antigen production after 4 days by ELISA; type: functional, organism-based; conditions: Human immunodeficiency virus 1, BAL, 96 h
[24] = tested on: Human immunodeficiency virus 1; experiment: Antiviral activity against HIV1 3B with X4 tropism infected human MT2 cells assessed as inhibition of p24 antigen production after 4 days by ELISA; type: functional, organism-based; conditions: Human immunodeficiency virus 1, 3B, MT2, 96 h; method in brief: as §1
[25] = tested on: Rattus norvegicus; experiment: AUC (0 to t) in Sprague-Dawley rat at 2 mg/kg, iv; type: ADME, organism-based, Plasma; parameters: dose 2 mg/kg, route intravenous; conditions: in vivo; method in brief: as §2
[26] = tested on: Human immunodeficiency virus 1; experiment: Antiviral activity against HIV1 BAL 93MW959 isolate of subtype C with R5 tropism in human PBMC cells assessed as inhibition of p24 antigen production after 7 days by ELISA; conditions: Human immunodeficiency virus 1, BAL, 168 h
[27] = Ratio of EC50 for multidrug-resistant HIV1 with reverse transcriptase 41L, 74V, 184V, 210W, 215Y, ins SS, 98G mutation to EC50 for wild type HIV1 3B; type: functional; method in brief: as §3
[28] = tested on: Rattus norvegicus; experiment: AUC (0 to t) in Sprague-Dawley rat at 20 mg/kg, intragastric gavage; type: ADME, organism-based, Plasma; parameters: dose 20 mg/kg, route intragastric; conditions: in vivo, po; method in brief: as §2
[29] = tested on: Rattus norvegicus; experiment: Bioavailability in Sprague-Dawley rat at 20 mg/kg, intragastric gavage; type: ADME, organism-based; conditions: in vivo, po; method in brief: as §2
[30] = tested on: Rattus norvegicus; experiment: Volume of distribution in Sprague-Dawley rat at 20 mg/kg, intragastric gavage; type: ADME, organism-based; parameters: dose 20 mg/kg, route intragastric; conditions: in vivo, po; method in brief: as §2
[31] = tested on: PBMC; experiment: Cytotoxicity against human PBMC after 4 days by XTT assay; type: cell-based; conditions: 96 h
[32] = tested on: Human immunodeficiency virus 1; experiment: Antiviral activity against HIV1 93BR020 isolate of subtype F with X4R5 tropism in human PBMC cells assessed as inhibition of p24 antigen production after 4 days by ELISA; type: functional, organism-based; conditions: Human immunodeficiency virus 1, PBMC, 96 h
[33] = Clearance in Sprague-Dawley rat at 2 mg/kg, iv; type: ADME, organism-based; parameters: dose 2 mg/kg, route intravenous; conditions: in vivo; method in brief: as §2
[34] = tested on: MT4; experiment: Cytotoxicity against human MT4 cells after 4 days by XTT assay; type: cell-based; conditions: mt4, 96 h; method in brief: as §4

With `Cc1c(CO)c(=O)oc2c3c(ccc12)OC(C)(C)[C@H](OC(=O)C12CCC(C)(C(=O)O1)C2(C)C)[C@@H]3OC(=O)C12CCC(C)(C(=O)O1)C2(C)C` (some centres not stated) as the compound, how does the selectivity ratio [1] read?
The selectivity ratio was 6220.

With `Cc1cc(=O)oc2c3c(ccc12)OC(C)(C)[C@H](OC(=O)[C@@]12CC[C@](C)(C(=O)O1)C2(C)C)[C@@H]3OC(=O)[C@@]12CC[C@](C)(C(=O)O1)C2(C)C` as the compound, how does the EC50 [2] read?
Its EC50 is 0.0015 µM.

What about the selectivity ratio [1] of the same compound?
The selectivity ratio was 15700.

What about the IC50 [3] of the same compound?
Its IC50 is 23.6 µM.

With `Cc1ccnc2c1NC(=O)c1cccnc1N2C1CC1` [NEVIRAPINE] as the compound, how does the EC50 [4] read?
Its EC50 is greater than 14.8 µM.

And the EC50 [5]?
Its EC50 is greater than 14.8 µM.

And the EC50 [6]?
The EC50 was greater than 14.8 µM.

Which half-life [7] does the source give for `Cc1c(CC#N)c(=O)oc2c3c(ccc12)OC(C)(C)[C@H](OC(=O)[C@@]12CC[C@](C)(C(=O)O1)C2(C)C)[C@@H]3OC(=O)[C@@]12CC[C@](C)(C(=O)O1)C2(C)C` here?
The half-life was 1.62 h.

And the EC50 [8]?
The EC50 was 0.2 µM.

What about the EC50 [4] of the same compound?
Its EC50 is 1.81 µM.

What about the t1/2 [9] of the same compound?
Its t1/2 is 2.78 h.

And the EC50 [2]?
Its EC50 is 0.0024 µM.

And the EC50 [5]?
Its EC50 is 0.43 µM.

What about the EC50 [10] of the same compound?
The EC50 was 9.92 µM.

What about the EC90 [10] of the same compound?
Its EC90 is 18.1 µM.

And the selectivity ratio [1]?
The selectivity ratio was 15400.

What about the EC50 [11] of the same compound?
Its EC50 is 0.98 µM.

And the EC90 [11]?
The EC90 was 5.23 µM.

And the EC50 [12]?
Its EC50 is 5.09 µM.

What about the EC90 [12] of the same compound?
The EC90 was 9.22 µM.

And the EC50 [6]?
Its EC50 is 3.93 µM.

And the selectivity ratio [13]?
The selectivity ratio was greater than 66.

And the Ratio EC50 [14]?
Its Ratio EC50 is 14.4.

And the CL/F [15]?
The CL/F was 58 mL/min/kg.

And the Ratio EC50 [16]?
Its Ratio EC50 is 8.96.

What about the CC50 [17] of the same compound?
Its CC50 is 40.8 µM.

What about the EC50 [18] of the same compound?
The EC50 was 1.51 µM.

What about the EC50 [19] of the same compound?
Its EC50 is 0.84 µM.

What about the EC90 [19] of the same compound?
The EC90 was 1.63 µM.

What about the EC50 [20] of the same compound?
The EC50 was 3.27 µM.

And the EC90 [20]?
The EC90 was 8.93 µM.

And the selectivity ratio [21]?
The selectivity ratio was 86.1.

What about the Vd [22] of the same compound?
The Vd was 2.34 L/kg.

And the EC90 [23]?
The EC90 was 3.06 µM.

And the EC50 [24]?
The EC50 was 0.47 µM.

And the AUC [25]?
Its AUC is 195270.08 µg/L/min.

What about the IC50 [3] of the same compound?
Its IC50 is greater than 37 µM.

And the EC50 [26]?
The EC50 was 0.87 µM.

What about the Ratio EC50 [27] of the same compound?
Its Ratio EC50 is 2.13.

And the AUC [28]?
The AUC was 348067.29 µg/L/min.

What about the F [29] of the same compound?
The F was 17.8%.

What about the Vd [30] of the same compound?
Its Vd is 8.19 L/kg.

What about the CC50 [31] of the same compound?
Its CC50 is greater than 150 µM.

And the EC50 [32]?
Its EC50 is 2.18 µM.

And the EC90 [32]?
Its EC90 is 3.76 µM.

And the clearance [33]?
The clearance was 10 mL/min/kg.

And the CC50 [34]?
The CC50 was greater than 100 µM.
